# Measured values: ChEMBL document CHEMBL4368914, “Tricyclic Indazoles-A Novel Class of Selective Estrogen Receptor Degrader Antagonists” (J Med Chem, 2019)
# Test system: not listed separately
# Test: Intrinsic clearance in rat hepatocytes assessed per million cells
# Format: ADME, cell-based, Hepatocyte
# Details: read-out: CLH
# Outline: (§1)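 Rate of metabolism (µl/min/10⁶ cells) measured from DMSO stock in isolated hepatocytes diluted to 1x10⁶ cells/mL.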
row,Compound,hepatocyte CLint [µL/min/1e6 cells]
1,COc1cc(/C=C/C(=O)O)ccc1[C@]1(C)c2ccc3[nH]ncc3c2C[C@@H](C)N1CC(C)(C)F,10
2,C[C@@H]1Cc2c(ccc3[nH]ncc23)[C@@](C)(c2c(F)cc(/C=C/C(=O)O)cc2F)N1CC(C)(C)F,12
3,C[C@@H]1Cc2c(ccc3[nH]ncc23)[C@@H](c2ccc(/C=C/C(=O)O)cc2)N1CC(C)(C)F,8
4,COc1c([C@@H]2c3ccc4[nH]ncc4c3C[C@@H](C)N2CC(C)(F)F)ccc(/C=C/C(=O)O)c1F,17
5,CC(C)CN1[C@H](c2c(F)cc(/C=C/C(=O)O)cc2F)c2ccc3[nH]ncc3c2C[C@H]1C,19
6,COc1cc(/C=C/C(=O)O)c(F)cc1[C@@H]1c2ccc3[nH]ncc3c2C[C@@H](C)N1CC(C)(F)F,22
7,CC(C)CN1CCc2c(ccc3[nH]ccc23)C1c1ccc(/C=C/C(=O)O)cc1 (stereo not drawn),20

# Test system: not listed separately
# Test: Intrinsic clearance in human hepatocytes assessed per million cells
# Format: ADME, cell-based, Hepatocyte
# Details: read-out: CLH
# Outline: as §1
row,Compound,hepatocyte CLint [µL/min/1e6 cells]
1,COc1cc(/C=C/C(=O)O)ccc1[C@]1(C)c2ccc3[nH]ncc3c2C[C@@H](C)N1CC(C)(C)F,4
2,C[C@@H]1Cc2c(ccc3[nH]ncc23)[C@@](C)(c2c(F)cc(/C=C/C(=O)O)cc2F)N1CC(C)(C)F,10
3,C[C@@H]1Cc2c(ccc3[nH]ncc23)[C@@H](c2ccc(/C=C/C(=O)O)cc2)N1CC(C)(C)F,78
4,COc1c([C@@H]2c3ccc4[nH]ncc4c3C[C@@H](C)N2CC(C)(F)F)ccc(/C=C/C(=O)O)c1F,7
5,CC(C)CN1[C@H](c2c(F)cc(/C=C/C(=O)O)cc2F)c2ccc3[nH]ncc3c2C[C@H]1C,22
6,COc1cc(/C=C/C(=O)O)c(F)cc1[C@@H]1c2ccc3[nH]ncc3c2C[C@@H](C)N1CC(C)(F)F,5
7,CC(C)CN1CCc2c(ccc3[nH]ccc23)C1c1ccc(/C=C/C(=O)O)cc1 (stereo not drawn),8

# Biological target: T1, Estrogen receptor (Homo sapiens, UniProt P03372)
# T1 sequence (P03372 whole entry): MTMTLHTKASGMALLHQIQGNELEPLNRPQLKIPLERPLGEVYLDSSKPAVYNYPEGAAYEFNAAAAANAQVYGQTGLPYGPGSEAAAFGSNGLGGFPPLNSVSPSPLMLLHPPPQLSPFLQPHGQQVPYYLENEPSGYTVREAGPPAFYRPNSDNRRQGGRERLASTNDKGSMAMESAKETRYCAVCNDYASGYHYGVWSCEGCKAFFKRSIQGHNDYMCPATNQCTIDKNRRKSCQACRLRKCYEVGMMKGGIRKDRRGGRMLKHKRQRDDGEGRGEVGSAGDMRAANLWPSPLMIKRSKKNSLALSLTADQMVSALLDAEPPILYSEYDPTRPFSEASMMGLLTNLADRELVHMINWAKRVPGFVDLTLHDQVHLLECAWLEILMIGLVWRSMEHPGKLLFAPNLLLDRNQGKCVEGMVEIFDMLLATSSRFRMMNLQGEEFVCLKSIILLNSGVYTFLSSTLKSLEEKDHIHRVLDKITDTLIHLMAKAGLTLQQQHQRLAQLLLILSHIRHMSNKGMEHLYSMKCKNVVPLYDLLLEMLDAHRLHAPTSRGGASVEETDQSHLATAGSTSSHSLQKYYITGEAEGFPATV
# Test: Induction of ERalpha degradation in human MCF7 cells after 18 to 24 hrs by in multiplexed cell assay
# Format: cell-based
# Details: not given
# Outline: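 MCF-7 cells were kept at 37 °C, 5% CO₂ in phenol red-free RPMI1640 with 5% charcoal-stripped FCS and 2 mmol/L glutamine. Compounds came from 10 mmol/L DMSO stocks.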
row,Compound,IC50 [nM]
1,COc1cc(/C=C/C(=O)O)ccc1[C@]1(C)c2ccc3[nH]ncc3c2C[C@@H](C)N1CC(C)(C)F,2.51
2,C[C@@H]1Cc2c(ccc3[nH]ncc23)[C@@](C)(c2c(F)cc(/C=C/C(=O)O)cc2F)N1CC(C)(C)F,0.631
3,C[C@@H]1Cc2c(ccc3[nH]ncc23)[C@@H](c2ccc(/C=C/C(=O)O)cc2)N1CC(C)(C)F,0.316
4,COc1c([C@@H]2c3ccc4[nH]ncc4c3C[C@@H](C)N2CC(C)(F)F)ccc(/C=C/C(=O)O)c1F,6.31
5,CC(C)CN1[C@H](c2c(F)cc(/C=C/C(=O)O)cc2F)c2ccc3[nH]ncc3c2C[C@H]1C,0.794
6,COc1cc(/C=C/C(=O)O)c(F)cc1[C@@H]1c2ccc3[nH]ncc3c2C[C@@H](C)N1CC(C)(F)F,0.316
7,CC(C)CN1CCc2c(ccc3[nH]ccc23)C1c1ccc(/C=C/C(=O)O)cc1 (stereo not drawn),63.1

# Test system: not listed separately
# Test: Glutathione reactivity in human liver microsomes assessed as GSH trapping ratio of compound to clozapine
# Format: ADME, Microsome
# Details: not given
# Outline: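 Glutathione trapping in human liver microsomes, expressed as a ratio to clozapine.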
row,Compound,Ratio
1,C[C@@H]1Cc2c(ccc3[nH]ncc23)[C@@](C)(c2c(F)cc(/C=C/C(=O)O)cc2F)N1CC(C)(C)F,< 0.04
2,CC(C)CN1[C@H](c2c(F)cc(/C=C/C(=O)O)cc2F)c2ccc3[nH]ncc3c2C[C@H]1C,< 0.04

# Test system: not listed separately
# Test: Lipophilicity, log D of the compound at pH 7.4 by shake flask method
# Format: physicochemical
# Details: buffer
# Outline: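 Shake-flask measurement of logD at pH 7.4.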
row,Compound,logD
1,COc1cc(/C=C/C(=O)O)ccc1[C@]1(C)c2ccc3[nH]ncc3c2C[C@@H](C)N1CC(C)(C)F,1.9
2,C[C@@H]1Cc2c(ccc3[nH]ncc23)[C@@](C)(c2c(F)cc(/C=C/C(=O)O)cc2F)N1CC(C)(C)F,2.9
3,C[C@@H]1Cc2c(ccc3[nH]ncc23)[C@@H](c2ccc(/C=C/C(=O)O)cc2)N1CC(C)(C)F,2.9
4,COc1c([C@@H]2c3ccc4[nH]ncc4c3C[C@@H](C)N2CC(C)(F)F)ccc(/C=C/C(=O)O)c1F,2.6
5,CC(C)CN1[C@H](c2c(F)cc(/C=C/C(=O)O)cc2F)c2ccc3[nH]ncc3c2C[C@H]1C,3
6,COc1cc(/C=C/C(=O)O)c(F)cc1[C@@H]1c2ccc3[nH]ncc3c2C[C@@H](C)N1CC(C)(F)F,2.6
7,CC(C)CN1CCc2c(ccc3[nH]ccc23)C1c1ccc(/C=C/C(=O)O)cc1 (stereo not drawn),1.7

# Biological target: T1, Estrogen receptor
# Test: Binding affinity to recombinant human GST-tagged ERalpha LBD expressed in baculovirus-infected insect cells by lantha screen assay
# Details: not given
row,Compound,IC50 [nM]
1,COc1cc(/C=C/C(=O)O)ccc1[C@]1(C)c2ccc3[nH]ncc3c2C[C@@H](C)N1CC(C)(C)F,3.98
2,C[C@@H]1Cc2c(ccc3[nH]ncc23)[C@@](C)(c2c(F)cc(/C=C/C(=O)O)cc2F)N1CC(C)(C)F,0.398
3,C[C@@H]1Cc2c(ccc3[nH]ncc23)[C@@H](c2ccc(/C=C/C(=O)O)cc2)N1CC(C)(C)F,1.58
4,COc1c([C@@H]2c3ccc4[nH]ncc4c3C[C@@H](C)N2CC(C)(F)F)ccc(/C=C/C(=O)O)c1F,1.26
5,CC(C)CN1[C@H](c2c(F)cc(/C=C/C(=O)O)cc2F)c2ccc3[nH]ncc3c2C[C@H]1C,1.26
6,COc1cc(/C=C/C(=O)O)c(F)cc1[C@@H]1c2ccc3[nH]ncc3c2C[C@@H](C)N1CC(C)(F)F,0.501
7,CC(C)CN1CCc2c(ccc3[nH]ccc23)C1c1ccc(/C=C/C(=O)O)cc1 (stereo not drawn),316

# Test system: not listed separately
# Test: Fraction unbound in 10% human plasma by equilibrium dialysis
# Format: ADME, cell-free
# Details: 10% plasma
# Outline: (§2)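 Equilibrium dialysis from DMSO stock in 10% plasma, either Alderley Park Han Wistar rat plasma or human plasma.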
row,Compound,fraction unbound
1,COc1cc(/C=C/C(=O)O)ccc1[C@]1(C)c2ccc3[nH]ncc3c2C[C@@H](C)N1CC(C)(C)F,0.077
2,C[C@@H]1Cc2c(ccc3[nH]ncc23)[C@@](C)(c2c(F)cc(/C=C/C(=O)O)cc2F)N1CC(C)(C)F,0.0033
3,C[C@@H]1Cc2c(ccc3[nH]ncc23)[C@@H](c2ccc(/C=C/C(=O)O)cc2)N1CC(C)(C)F,0.0087
4,COc1c([C@@H]2c3ccc4[nH]ncc4c3C[C@@H](C)N2CC(C)(F)F)ccc(/C=C/C(=O)O)c1F,0.0082
5,CC(C)CN1[C@H](c2c(F)cc(/C=C/C(=O)O)cc2F)c2ccc3[nH]ncc3c2C[C@H]1C,0.0048
6,COc1cc(/C=C/C(=O)O)c(F)cc1[C@@H]1c2ccc3[nH]ncc3c2C[C@@H](C)N1CC(C)(F)F,0.012
7,CC(C)CN1CCc2c(ccc3[nH]ccc23)C1c1ccc(/C=C/C(=O)O)cc1 (stereo not drawn),0.033

# Test system: not listed separately
# Test: Fraction unbound in Alderley Park Han Wistar rat plasma by equilibrium dialysis
# Format: ADME, cell-free
# Details: not given
# Outline: as §2
row,Compound,fraction unbound
1,C[C@@H]1Cc2c(ccc3[nH]ncc23)[C@@](C)(c2c(F)cc(/C=C/C(=O)O)cc2F)N1CC(C)(C)F,0.0023
2,C[C@@H]1Cc2c(ccc3[nH]ncc23)[C@@H](c2ccc(/C=C/C(=O)O)cc2)N1CC(C)(C)F,0.015
3,CC(C)CN1[C@H](c2c(F)cc(/C=C/C(=O)O)cc2F)c2ccc3[nH]ncc3c2C[C@H]1C,0.0052
4,CC(C)CN1CCc2c(ccc3[nH]ccc23)C1c1ccc(/C=C/C(=O)O)cc1 (stereo not drawn),0.068
